The text below walks through data of ChEMBL document CHEMBL1629683, “HIV-1 protease codon 36 polymorphisms and differential development of resistance to nelfinavir, lopinavir, and atazanavir in different HIV-1 subtypes” (Antimicrob Agents Chemother, 2010).

Each structure is given as a SMILES string. Active and inactive are the calls of the source. No cut-off for these calls is given here.

The subject of assay [1] is Human immunodeficiency virus 1. The assay is described as follows: Antiviral activity against HIV1 subtype CRF02_AG harboring protease polymorphism at M36 position and I50FILV, A71V mutant gene infected in human cord blood mononuclear cells assessed as inhibition of viral replication […]. The conditions noted are these: Human immunodeficiency virus 1, subtype CRF02_AG. Format: functional, organism-based. The method in brief:
(§1)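 Cord blood mononuclear cells were PHA-stimulated for 72 h in RPMI 1640 with 10% FBS and IL-2. Cells were infected for 2 h with week-0 clonal virus or PI-selected virus (weeks 25 and 35 of selection). They were plated at 5 × 10⁵ cells/well with PI at 0.04 nM to 10 μM. Drug-containing medium was replenished on day 3, supernatant RT activity was read on day 7, and EC₅₀ was derived.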

The subject of assay [2] is Human immunodeficiency virus 1. Put plainly: Antiviral activity against HIV1 subtype B harboring protease polymorphism at M36 position M46I, I50L, N88S mutant gene infected in human cord blood mononuclear cells assessed as inhibition of viral replication […]. Format: functional, organism-based. The conditions noted are these: Human immunodeficiency virus 1, subtype B. The method, boiled down: as §1

In assay [3] the test system is Human immunodeficiency virus 1. Put plainly: Antiviral activity against HIV1 subtype CRF02_AG harboring protease polymorphism at I36 position and I50FILV, A71V mutant gene infected in human cord blood mononuclear cells assessed as inhibition of viral replication […]. Format: functional, organism-based. To be noted: Human immunodeficiency virus 1, subtype CRF02_AG. The method in brief:
as §1

Assay [4] concerns Human immunodeficiency virus 1. Put plainly: Antiviral activity against HIV1 subtype B harboring protease polymorphism at I36 position and M46I, I50L, N88S mutant gene infected in human cord blood mononuclear cells assessed as inhibition of viral replication […]. Format: functional, organism-based. The conditions noted are these: Human immunodeficiency virus 1, subtype B. The method, boiled down: as §1

The test system of assay [5] is Human immunodeficiency virus 1. Put plainly: Antiviral activity against HIV1 subtype C harboring protease L23I, M46I/M, L89T mutant gene and polymorphism at M36 position infected in human cord blood mononuclear cells assessed as inhibition of viral replication […]. Format: functional, organism-based. The conditions noted are these: Human immunodeficiency virus 1, subtype C. The method, boiled down:
as §1

Assay [6] concerns Human immunodeficiency virus 1. The assay is described as follows: Antiviral activity against HIV1 subtype C harboring protease E35G mutant gene and polymorphism at I36 position infected in human cord blood mononuclear cells assessed as inhibition of viral replication […]. Format: functional, organism-based. To be noted: Human immunodeficiency virus 1, subtype C. The method, boiled down: as §1

The subject of assay [7] is Human immunodeficiency virus 1. The assay is described as follows: Selectivity ratio of EC50 for HIV1 subtype CRF02_AG harboring protease L76V, M46I, I84V mutant gene and polymorphism at M36 position to EC50 for wild type HIV1 subtype CRF02_AG. Format: functional.
In assay [8] the test system is Human immunodeficiency virus 1. Put plainly: Antiviral activity against HIV1 subtype C harboring protease L10R, M46I, I54V, V82S mutant gene and polymorphism at M36 position infected in human cord blood mononuclear cells assessed as inhibition of viral replication […]. Format: functional, organism-based. The conditions noted are these: Human immunodeficiency virus 1, subtype C. The method, boiled down:
as §1

Assay [9] has as its system Human immunodeficiency virus 1. Put plainly: Selectivity ratio of EC50 for HIV1 subtype C harboring protease L10R, M46I, I54V, V82S mutant gene and polymorphism at M36 position to EC50 for wild type HIV1 subtype C. Format: functional.
Assay [10] has as its system Human immunodeficiency virus 1. Put plainly: Selectivity ratio of EC50 for HIV1 subtype C harboring protease L32I, M46I/M, L76V mutant gene and polymorphism at I36 position to EC50 for wild type HIV1 subtype C. Format: functional.
In assay [11] the test system is Human immunodeficiency virus 1. Put plainly: Selectivity ratio of EC50 for HIV1 subtype CRF02_AG harboring protease M46, I47A, I84V mutant gene and polymorphism at I36 position to EC50 for wild type HIV1 subtype CRF02_AG. Format: functional.
Assay [12] concerns Human immunodeficiency virus 1. Put plainly: Antiviral activity against HIV1 subtype CRF02_AG harboring protease L76V, M46I, I84V mutant gene and polymorphism at M36 position infected in human cord blood mononuclear cells assessed as inhibition of viral replication […]. Format: functional, organism-based. The conditions noted are these: Human immunodeficiency virus 1, subtype CRF02_AG. The method, boiled down: as §1

Assay [13] has as its system Human immunodeficiency virus 1. Put plainly: Antiviral activity against HIV1 subtype CRF02_AG harboring protease M46, I47A, I84V mutant gene and polymorphism at I36 position infected in human cord blood mononuclear cells assessed as inhibition of viral replication on day 7 by RT activity assay. To be noted: Human immunodeficiency virus 1, subtype CRF02_AG, 7 days.
In assay [14] the test system is Human immunodeficiency virus 1. Put plainly: Antiviral activity against HIV1 subtype C harboring protease L32I, M46I/M, L76V mutant gene and polymorphism at I36 position infected in human cord blood mononuclear cells assessed as inhibition of viral replication after 48 hrs by luciferase reporter gene assay. Format: functional, organism-based. The conditions noted are these: Human immunodeficiency virus 1, subtype C.

Assay [15] concerns Human immunodeficiency virus 1. The assay is described as follows: Antiviral activity against HIV1 subtype B harboring protease polymorphism at M36 position and L10F, V82A mutant gene infected in human cord blood mononuclear cells assessed as inhibition of viral replication after 48 hrs by luciferase reporter gene assay. Format: functional, organism-based. The conditions noted are these: Human immunodeficiency virus 1, subtype B.

The test system of assay [16] is Human immunodeficiency virus 1. Put plainly: Selectivity ratio of EC50 for HIV1 subtype CRF02_AG harboring protease L33I, M46I, A71T mutant gene and polymorphism at M36 position to EC50 for wild type HIV1 subtype CRF02_AG. Format: functional.
Assay [17] relates to Human immunodeficiency virus 1. Put plainly: Selectivity ratio of EC50 for HIV1 subtype B harboring protease D30N, M46I, A71T and V77I mutant gene and polymorphism at M36 position to EC50 for wild type HIV1 subtype B. Format: functional.
The subject of assay [18] is Human immunodeficiency virus 1. Put plainly: Selectivity ratio of EC50 for HIV1 subtype C harboring protease L23I, M46I, L89T and polymorphism at M36 position to EC50 for wild type HIV1 subtype C M36.
The subject of assay [19] is Human immunodeficiency virus 1. The assay is described as follows: Antiviral activity against HIV1 subtype CRF02_AG harboring protease L33I, M46I, A71T mutant gene and polymorphism at M36 position infected in human cord blood mononuclear cells assessed as inhibition of viral replication […]. Format: functional, organism-based. To be noted: Human immunodeficiency virus 1, subtype CRF02_AG. The method in brief: as §1

The test system of assay [20] is Human immunodeficiency virus 1. Put plainly: Antiviral activity against HIV1 subtype C harboring protease L23I, M46I, L89T mutant gene and polymorphism at M36 position infected in human cord blood mononuclear cells assessed as inhibition of viral replication […]. Format: functional, organism-based. The conditions noted are these: Human immunodeficiency virus 1, subtype C. The method in brief: as §1

Assay [21] deals with Human immunodeficiency virus 1. Put plainly: Antiviral activity against HIV1 subtype B harboring protease polymorphism at M36 position infected in human TZM-bl cells assessed as inhibition of viral replication after 48 hrs by luciferase reporter gene assay. Format: functional, organism-based. The method in brief:
(§2)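 TZM-bl cells (10⁴/well) in DMEM with 10% FBS were infected with the week-0 or week-35 polymorphic variant. After 48 h, cells were PBS-rinsed and lysed, and luciferase activity was read as relative light units. Results are means of three independent experiments run in duplicate.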
For orientation: A reporter such as luciferase makes a cellular process visible.

Assay [22] relates to Human immunodeficiency virus 1. Put plainly: Selectivity ratio of EC50 for HIV1 subtype CRF02_AG harboring protease polymorphism at I36 position and M46 mutant gene to EC50 for wild type HIV1 subtype CRF02_AG. Format: functional.
The subject of assay [23] is Human immunodeficiency virus 1. The assay is described as follows: Antiviral activity against HIV1 subtype C harboring protease D30N, E35G, I85V, L90M mutant gene and polymorphism at I36 position infected in human cord blood mononuclear cells assessed as inhibition of viral replication […]. To be noted: Human immunodeficiency virus 1, subtype C. Format: functional, organism-based. The method, boiled down:
as §1

For assay [24], the system named is Human immunodeficiency virus 1. Put plainly: Antiviral activity against HIV1 subtype B harboring protease D30N, L33I, M46I, N88D mutant gene and polymorphism at I36 position infected in human cord blood mononuclear cells assessed as inhibition of viral replication […] by […]. Format: functional, organism-based. To be noted: Human immunodeficiency virus 1, subtype B. The method, boiled down:
as §1

Assay [25] relates to Human immunodeficiency virus 1. The assay is described as follows: Selectivity ratio of EC50 for HIV1 subtype C harboring protease polymorphism at I36 position to EC50 for wild type HIV1 subtype C. Format: functional.
Assay [26] has as its system Human immunodeficiency virus 1. The assay is described as follows: Antiviral activity against HIV1 subtype CRF02_AG harboring protease polymorphism at I36 position and M46 mutant gene infected in human cord blood mononuclear cells assessed as inhibition of viral replication on day 7 by RT activity assay. To be noted: Human immunodeficiency virus 1, subtype CRF02_AG, 7 days.

Assay [27] deals with Human immunodeficiency virus 1. The assay is described as follows: Antiviral activity against HIV1 subtype CRF02_AG harboring protease polymorphism at I36 position infected in human TZM-bl cells assessed as inhibition of viral replication after 48 hrs by luciferase reporter gene assay. Format: functional, organism-based. The method, boiled down: as §2
Assay [28] concerns Human immunodeficiency virus 1. Put plainly: Antiviral activity against HIV1 subtype B harboring protease D30N, M46I, A71T and V77I mutant gene and polymorphism at M36 position of protease infected in human cord blood mononuclear cells assessed as inhibition of viral replication […]. To be noted: Human immunodeficiency virus 1, subtype B. Format: functional, organism-based. The method in brief:
as §1

In assay [29] the test system is Human immunodeficiency virus 1. Put plainly: Antiviral activity against wild type HIV1 subtype B infected in human cord blood mononuclear cells assessed as inhibition of viral replication after 48 hrs by luciferase reporter gene assay. To be noted: Human immunodeficiency virus 1, subtype B. Format: functional, organism-based.
The test system of assay [30] is Human immunodeficiency virus 1. Put plainly: Antiviral activity against HIV1 subtype B harboring protease polymorphism at I36 position infected in human TZM-bl cells assessed as inhibition of viral replication after 48 hrs by luciferase reporter gene assay. Format: functional, organism-based. The method, boiled down: as §2
The test system of assay [31] is Human immunodeficiency virus 1. The assay is described as follows: Antiviral activity against wild type HIV1 subtype CRF02_AG infected in human cord blood mononuclear cells assessed as inhibition of viral replication after 48 hrs by luciferase reporter gene assay. Format: functional, organism-based. The conditions noted are these: Human immunodeficiency virus 1, subtype CRF02_AG.

For assay [32], the system named is Human immunodeficiency virus 1. Put plainly: Selectivity ratio of EC50 for HIV1 subtype B harboring protease polymorphism at M36 position infected in human cord blood mononuclear cells to EC50 for HIV1 subtype B harboring protease polymorphism at I36 position infected in human cord blood mononuclear cells. Format: functional.
The test system of assay [33] is Human immunodeficiency virus 1. The assay is described as follows: Antiviral activity against wild type HIV1 subtype C infected in human cord blood mononuclear cells assessed as inhibition of viral replication after 48 hrs by luciferase reporter gene assay. Format: functional, organism-based. The conditions noted are these: Human immunodeficiency virus 1, subtype C.

The EC50 is the concentration needed to bring the measured effect to its halfway point. For the molecule `COC(=O)N[C@H](C(=O)N[C@@H](Cc1ccccc1)[C@@H](O)CN(Cc1ccc(-c2ccccn2)cc1)NC(=O)[C@@H](NC(=O)OC)C(C)(C)C)C(C)(C)C` [ATAZANAVIR], the EC50 in [1] came to 9.3 nM; in assay [2], 183 nM; in assay [3], 18.6 nM; in [4], 7.1 nM; in assay [5] it was 88 nM; in assay [6], 3.7 nM.

`Cc1cccc(C)c1OCC(=O)N[C@@H](Cc1ccccc1)[C@@H](O)C[C@H](Cc1ccccc1)NC(=O)[C@H](C(C)C)N1CCCNC1=O` [LOPINAVIR]: the “Ratio EC50” value in assay [7] came out at 22; in assay [9], 190; in [10], 46; in assay [11], 101. Also, the EC50 was found to be 418 nM in assay [8]; 134 nM in assay [12]; 1470 nM in assay [13]; 157 nM in assay [14]; 196 nM in [15].

As to `Cc1c(O)cccc1C(=O)N[C@@H](CSc1ccccc1)[C@H](O)CN1C[C@H]2CCCC[C@H]2C[C@H]1C(=O)NC(C)(C)C` [NELFINAVIR], the “Ratio EC50” value in assay [16] turned out to be 35; in assay [17] it was 70; in assay [18], 163; in assay [22], 6; in assay [25], 1158; in assay [32], 2. In addition, the EC50 in assay [19] was found to be 202 nM; in assay [20], 272 nM; in assay [23] it was 3470 nM; in assay [24], 1460 nM; in [26], 55 nM; in [28], 1140 nM. For the same molecule, the concentration giving a half-maximal response (EC50) in assay [29] turned out to be 9.8 nM; in assay [31] it was 5.7 nM; in [33], 1.67 nM. The outcome in assay [21], in assay [27] and in assay [30] was Active.
